Measurements published in the EternaBench riboswitch data.

Test system: MS2 coat protein
Experiment: apparent Kd, MS2 coat protein; higher = weaker binding; RNA-MaP array; FMN 200 µM where present
Procedure, shortened: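 Green signal was scaled to red-channel RNA signal and control-cluster median Fmax, and the apparent Kd was taken as the median of filtered per-cluster binding-curve fits. The binding series used SNAP-549-labelled MS2 coat protein from 0.7 or 1.5 nM, doubling to 3 µM, on designs transcribed by stalled E. coli RNA polymerase on Illumina sequencing-chip clusters. Each series ran without and then with constant ligand in 100 mM Tris-HCl pH 7.5, 80 mM KCl, 4 mM MgCl2, BSA, DTT, yeast tRNA and Tween-20.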

[1] = designed as: OFF switch for flavin mononucleotide, no ligand
[2] = ligand present: flavin mononucleotide, designed as: OFF switch for flavin mononucleotide
[3] = designed as: ON switch for flavin mononucleotide, no ligand
[4] = ligand present: flavin mononucleotide, designed as: ON switch for flavin mononucleotide

Sequence	apparent Kd [1] [µM]	apparent Kd [2] [µM]	apparent Kd [3] [µM]	apparent Kd [4] [µM]
CAGUAUAACGAAGGAUAUGGAUACAUGAGGAUCACCCAUGUAUUUUUUGUGAUUUUAAAAUUGAUCCAGAAGGUCGUAUAACUG	0.0311	0.0292		
CUCAUGUCAGGAUAUUAAGUCCGUAGCCUAUGGCUGCAACAUGAGAAGGGACAUGAGGAUCACCCAUGUCGGGA	0.0475	0.0767		
CAGUACUGAGGAUAUACAUGAGGAUCACCCAUGUGCCUAAGCUAGGAUACUAGCAUUAGUAGAAGGCAGUACUG	0.0128	0.0248		
CAGUACUGAGGAUAUACAUGAGGAUCACCCAUGUGUUCCAGCUAGGAAACUAGCAAAAUUAGAAGGCAGUACUG	0.0117	0.0207		
ACUGUUGAGUAGAAGGUACGAUAUUAGUUAUAGUAAGGAUAUACUAACAUGAGGAUCACCCAUGUAUAAAUGGAUAAAUAUUCU			0.00991	0.0115
AGGGUGGGCUCAGGAUAUCAGGGAGAGAUGUGGACAUGAGGAUCACCCAUGUACCAGUGUUGUCAUGAGAAGGGAGAUACUGUA			0.0527	0.028
GCGUACAUAUCAGGAUAUCAUAUUAUUGUUUUACUCAGUGUAUACAUGAGGAUCACCCAUGUUCUUGAGAAGGGAUUACUACGC	0.0152	0.0147		
UAUACACAUGAGGAUCACCCAUGUGAGGAUAUGUUAAUUUUAAUGAAAAUUAAAAUUAACAGAAGGCACAUAUA	0.0641	0.0803		
UAACAAAUUGUCAGGAUAUCAGUCCCGGCCCAGAUUGAGAAGGGACAUGAGGAUCACCCAUGUAUGAUUCUCAG		0.114		
AAAGCAACAUGAGGAUCACCCAUGUAGGAUAUCGCUAUUGUAAUCAUGAAACAUGAUUACAAUAGCGAGAAGGACAUAUGGCCC	0.0108	0.0317		
GUAGCUAUCGGAGGAUAUUCCUUGCGGAAACGCACAUGAGGAUCACCCAUGUAAAUAAAUAAUUGGGAGAAGGCCGAUAGCUAC			0.045	0.0149
AUAUAAAAUAUAGGAUAUGGAAACAUGAGGAUCACCCAUGUAUGAUAAGAUAAAUUAUGAUAUAGCCAGAAGGAUACAAUAUAA			0.0313	0.0383
UGGUACUAGGGAGGAUAUGGGAAGAUACAUGAGGAUCACCCAUGUUUAAGAAUGCCGAGAGUCAACUAGAAGGCCCUAGUACCU			0.18	0.0203
UGUCGGAGCAGAGGAUAUUACAUGAGGAUCACCCAUGUAUGAACCGAUAGCUGGAAACAGCAAUGUAAGAAGGCUGCUCCGACA	0.019	0.258		
ACUAGGCGAGGAUAUACAUGCUUAACGCAGGAAAAGCUGCGACAUGAGGAUCACCCAUGUAGAAGGCGCAAAUA	0.0157	0.115		
GGCUCCGCUCGAGGAUAUAGCUGCAUGUAGUGUCCUGAGGCACAUGAGGAUCACCCAUGUGUAGGCUAGAAGGCGACGGACACU	0.00881	0.0262		
CUGUGACGGAUCCAGAAUUACAACAUGAGGAUCACCCAUGUACAGGAUAUCGGGUUGAUAGGCGCCGAGAAGGGUAUGAUCACG	0.137	0.121		
UAGGUACGAGGAUAUACAUAGAUACAGACACAUGUAGAUGUACAUGAGGAUCACCCAUGUAGAAGGCGUAUAUA	0.0678	0.237		
UGUGCGUCAGGAUAUUCUAUUUAUUACAUGAGGAUCACCCAUGUGAAUGUACAAGGGUGUGAAGAAGGGACUUGUC	0.686	0.526		

Sequence	apparent Kd [1] [µM]	apparent Kd [2] [µM]	apparent Kd [3] [µM]	apparent Kd [4] [µM]
GUUAUGCGAGGAUAUACAUGAGGAUCACCCAUGUAAUCUGGUGGCGUGAAAAUAAAGUGUAGAAGGCGCUGACC	0.0176	0.0319		
UGGUACUAGGGAGGAUAUGGUAAGAUACAUGAGGAUCACCCAUGUUUAAGAAUGCCGAGAGGCAACUAGAAGGCCCUAGUACCU			0.00647	0.00504
ACAUACAUUCGAGGAUAUCGGUGAACAAAUUAACGAGAAGGCGAUAUAAUGUUUAAUCUUAUAAACAUGAGGAUCACCCAUGUA			0.0685	0.028
CGUCGAUACCAGAAGGACAUGAGGAUCACCCAUGUAGGAUAUGGGUGACCGGGAUGGCGGACACGCUGCCCGGGCACAUGCGAC			0.0106	0.00779
AUAUAGCGAGGAUAUACAUGAGGAUCACCCAUGUGGUAGUAGAUACGGUAGAGCUAGUGUAGAAGGCGCUAUGA	0.463	0.16		
AUAUUUGUGUAGAAGGUACGUGAUUAGUCAUAGUAAGGAUAUACUGACAUGAGGAUCACCCAUGUAUAAAUAGUUAAAUGUUCU			0.0144	0.00852
GCUAGUAUUGCAGGAUAUUGUGUUUAAUUAUGGCAAGAAGGGCAUUACAUGAGGAUCACCCAUGUUUUCCUUAGUCAUACUAGC	0.00557	0.00663		
AGAAAACAUGAGGAUCACCCAUGUGAGGAUAUCGAUGUCCAAGCCCGGGUGCGGGACUCGAGAAGGCACUUGGG	0.0557	0.0368		
AAUUAUUAUUGAGGAUAUGGUAGUGAAACACUACCAGAAGGCGGUAUAAACAUGAGGAUCACCCAUGUGAGCCUGAUGCUUAUG	0.0242	0.0442		
GGUGUGUUAGGAUAUCGCGGCGGCGGCGUUUGUUGUUGUUGUGAGAAGGGACAUGAGGAUCACCCAUGUGCGCC	0.0244	0.0272		
GCAUAUCAGGGAGGAUAUGACAUGAGGAUCACCCAUGUAAUUAUGGCUCUGUCAGAAGGCCCAUCGUCAGUAUAGUGACGAGAC	0.375	0.137		
UCGUGAAGGACAGGAUAUGGACAUGAGGAUCACCCAUGUACAUGGGAAUAUAUACUGAAUUUGUACUAGAAGGGUUACAUAAAU	0.0261	0.0201		
GGAGCGGAAGGAUAUGCUGCGGGAUUGCAUGGAAAGAAAAUACAUGAGGAUCACCCAUGUAGAAGGUCCGUGAA	0.0282	0.0701		
GGUGCUAUGUAGAAGGCAGAUCUGAUUCAGAUCUGAGGAUAUACAUGAGGAUCACCCAUGUUAUGCACCAGCACGAGAGUGCAU	0.0135	0.0351		
CAGCCCUGAGGAUAUCCCUACUUGUACAUGAGGAUCACCCAUGUUCUCCUCUGGGCUUUGGGAGAAGGCAGGUCUC	0.015	0.0177		
AGCAACAUGAGGAUCACCCAUGUUGGUUCGAAAACGGACUCACAGGAUAUGCAGCGUGAUCGCUCGCAGAAGGGUGCGUCCUCA			0.0512	0.0387
AUCUAAGAAUUAAUUGUGACAGUGAGAAGGCUAUAGUUUGUGACCGACAUGAGGAUCACCCAUGUAGAGGAUAUCACUAGCUAC	0.0399	0.253		
AAGGAUAGAGGAUAUACAUAGAUACAGAUUCAUGUGGAACUACAUGAGGAUCACCCAUGUAGAAGGCUAUCCUA	0.0401	0.262		
AACGUGUAAGGAUAUGCUGCUCGUCACAAAAGUGAUGAGUAGCAGAAGGUACAUGAGGAUCACCCAUGUAAAGA	0.0354	0.0738		

Sequence	apparent Kd [1] [µM]	apparent Kd [2] [µM]	apparent Kd [3] [µM]	apparent Kd [4] [µM]
UGAGCUGAAGGAUAUGCGUAAUCUCGGUGACGAGUAGAUCUACAUGAGGAUCACCCAUGUAGAAGGUCAGUUCU	0.0155	0.0175		
AGCUGUGGCCGAGGAUAUCUAAAACCUCAAAACGAAAUAUAAUCGAACAUGAGGAUCACCCAUGUAGAGAAGGCGGUCUCAGCA	0.27	0.514		
GGUCCACAUGAGGAUCACCCAUGUUAGGAUAUCUCCCGCCUCCUCACUAGAGGCGGACAGAGAAGGAACAUCAA	0.026	0.078		
UAUAUAUAGUAAGGAUAUGUAUUAAUUAUAUAAACAGAAGGUACUGACAUGAGGAUCACCCAUGUUUUAGUGUGGGCAUGUAGA	0.0815	0.122		
AAUAAACUCACAGGAUAUAGCAGAGGUCGCGCGAACUUACAGGCGACUAUGCUAGAAGGGUGACCACAUGAGGAUCACCCAUGU			0.944	0.162
GCUGACGAUGUAGGAUAUCUCGACGAUAAGUCGAGAGAAGGACAUGAGGAUCACCCAUGUAAACUCGCGUCAGCGAGGAAACUC	0.0179	0.0201		
UCAUUAUAAAUCCAUCAUAACUACAUGAGGAUCACCCAUGUGCAGGAUAUCGAUGGUUUAACUAUCGAGAAGGGCAAUUACAGA	0.0319	0.0721		
UCACGGGAUUGAGGAUAUAUUUAAAUUUUUACAAUAGAAGGCAAAUUUUUAGUUUUUUCACUUUACAUGAGGAUCACCCAUGUU	0.0288	0.0245		
GUCAGCUCGUGAGGAUAUACAUGUGCUGGAAACAGCACUAAAGAUUUCACAUGAGGAUCACCCAUGUAGAAGGCACGAGCUGAU	0.0161	0.038		
CUCAUGUGAGGAUAUGUACAGAAAAAAAUGGGUGAAACUGUACAGAAGGCACAUGAGGAUCACCCAUGUGCCUU	0.0243	0.0122		
GUUACAUGAGGAUCACCCAUGUAUGUGUGGGAGUAAGUGUCUUAGGAUAUCUAUUAUUGAAAUUAAGAGAAGGAAGAUUGUUGU			0.113	0.104
GGAUUACAUGAGGAUCACCCAUGUGAGGAUAUCGAUGUCCUAGGUCAAGUGCGGGACUCGAGAAGGCACUUGGA	0.0524	0.0289		
AUCAUGUUAGGAUAUACAAGAAAAGAAAAGAAAGAAAAGAAGUAGAAGGAACAUGAGGAUCACCCAUGUAAGAA	0.0273	0.0454		
UCACGUCACCAAGGAUAUACCCGAAGAUCCAUGGUAGAAGGUGGUGACAUGAGGAUCACCCAUGUCCGCGCGGACAAGUGUGUU	0.118	0.0267		
UAUGACAUGAGGAUCACCCAUGUCAGCGAGAAAUGAGAGUCACAGGAUAUGUUUUCGGCCGGCAGACAGAAGGGUGACCCUCCG			0.00733	0.00674
CUUUAGUGAGGAUAUCAGUAGUAAUACAAUAGUAUUACUAUUGAGAAGGCACAUGAGGAUCACCCAUGUUCCUC	0.0246	0.141		
UUUACCAGAGGAUAUGCGAAUAAAUAAAACUUUUUUUUUUAACAUGAGGAUCACCCAUGUAGAAGGCUGCUUUU	0.0254	0.0236		
AGCAGACGAGGAUAUAGAUUUAGAUACAUGAGGAUCACCCAUGUAUAGAUGUAUUUAGAUUUAGAAGGCGUCUGCU	0.211	0.221		
